# Bioassay records from PubChem.
# TNAP act hiacc: increases human TNAP activity under high phosphate acceptor concentration. purified TNAP, CDP-star luminescence, 1 M DEA, 30 min; stronger effect = higher value; 0 = EDTA background, 1 = DMSO-only activity. activation factor at 20 µM. 200,000 tested, under 10 active. AID 1136;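 active = activation factor at least 2 at 20 µM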
# Target sequence (P05186 whole entry, looked up): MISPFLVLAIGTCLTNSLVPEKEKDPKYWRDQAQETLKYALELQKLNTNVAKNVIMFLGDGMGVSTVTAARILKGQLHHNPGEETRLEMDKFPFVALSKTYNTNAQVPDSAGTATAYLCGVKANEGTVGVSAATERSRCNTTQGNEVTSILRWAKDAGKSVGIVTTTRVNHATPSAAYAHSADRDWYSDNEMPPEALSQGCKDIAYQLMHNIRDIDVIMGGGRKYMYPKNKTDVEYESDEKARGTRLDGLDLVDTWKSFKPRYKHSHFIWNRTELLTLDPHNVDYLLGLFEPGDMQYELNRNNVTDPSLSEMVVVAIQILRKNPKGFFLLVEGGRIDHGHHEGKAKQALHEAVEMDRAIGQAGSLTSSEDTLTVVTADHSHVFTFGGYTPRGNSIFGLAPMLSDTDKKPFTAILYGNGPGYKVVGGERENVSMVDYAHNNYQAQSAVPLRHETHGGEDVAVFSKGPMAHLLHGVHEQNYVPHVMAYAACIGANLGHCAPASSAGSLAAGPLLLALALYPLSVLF
#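 Test system – human TNAP · Doses – 20 µM single point · Incubation – 30 min, room temperature · Signal – luminescent substrate turnover signal · Read-out basis – activation factor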
# PMI act: activators of human phosphomannose isomerase; activation factor at 20 µM; purified human PMI, coupled resazurin fluorescence, 20 min; stronger effect = higher value; 1 = vehicle control, 0 substrate-free wells; actives 0.005% (n = 190,000); P34949;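 active = activation factor of 2 or more at 20 µM, relative to plate controls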
# TNAP inh no acc: TNAP (human) inhibition, acceptor-free conditions; purified TNAP, CDP-star luminescence, 30 min; inhibition, % at 20 µM; AID 1012; actives 0.26% (n = 200,000);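 active = tissue-nonspecific alkaline phosphatase inhibition above about 50% at 20 µM in the single-dose screen, limit read from the data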
# PMI act satM6P: activators of human phosphomannose isomerase at near-saturating mannose 6-phosphate | P34949 | coupled PMI enzyme assay, resazurin fluorescence, 20 min; stronger effect = higher value; 1 = untreated enzyme, 0 = substrate-free blank | activation factor at 20 µM | actives 0.34% (n = 190,000) | AID 1216;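 active = activation factor of 2 or more at 20 µM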
#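 Material: human phosphomannose isomerase with PGI, G6PDH, diaphorase coupling enzymes. Quantity: 15 ng/mL PMI. Medium: HEPES pH 7.4 buffer with MgCl2 and Tween-20. Reagent: Near-saturating mannose-6-phosphate, 1.0 mM. Compound: 20 µM single dose. Times: enzyme reaction with compound 20 min at room temperature. Detection: resorufin fluorescence at Ex 544/Em 590 nm.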
# TNAP inh hiacc: TNAP (human) inhibition, high acceptor; AID 1135; inhibition, % at 20 µM; purified TNAP, CDP-star luminescence, 1 M DEA; actives 0.03% (n = 200,000); P05186;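 active = over 50% inhibition of tissue-nonspecific alkaline phosphatase at 20 µM in the single-dose screen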
# A number is an active result; - = inactive; . = no result shown. This is a sample that favours compounds with a hit; in the whole collection about 0.6% have one here.
SMILES,TNAP act hiacc,PMI act,TNAP inh no acc,PMI act satM6P,TNAP inh hiacc
O=C(Nc1cnc2ccccc2c1)c1cccnc1,-,-,-,-,-
Fc1ccc(-c2csc(=S)[nH]2)cc1,-,-,-,2.4,-
Cc1ccccc1-c1cc2c(nn1)-c1ccccc1C2=O,-,2,-,2.5,-
CNC(=O)C1CC(=O)N(CCCc2ccccc2)C(=Nc2ccccc2)S1 (stereo unspecified),-,-,-,-,-
Cc1ccc(S(=O)(=O)N/N=C/c2ccc(O)c(O)c2)cc1[N+](=O)[O-],-,-,67,-,-
CCCc1nn2c(N)c(/C=C3\C=Nc4ccccc43)c(=O)nc2s1,-,-,58,-,-
O=C1CC(NNc2ccccc2)C(=O)N1c1ccccc1 (stereo unspecified),-,-,-,2.5,-
COc1cc(OC)c(OC)cc1/C=N/NC(=O)c1cc(-c2cccn2C)n[nH]1,-,-,85.4,-,-
Cc1ccc(NC(=O)CCC(=O)N/N=C/c2cc([N+](=O)[O-])ccc2O)cc1,-,-,-,-,-
Cc1c(Cl)cccc1-n1c(SCC(=O)N2CCC(C(=O)O)CC2)nnc1-c1ccncc1,-,-,-,-,-
COc1ccc(C(=O)NNc2ccccc2)cc1,-,-,-,2.4,-
CC1(C(=O)CSc2n[nH]c(-c3ccccc3Cl)n2)CCC(=O)O1 (stereo unspecified),-,-,54,-,-
COc1ccc(-c2cn3c(C)c(C(=O)Nc4cccc(C)n4)sc3n2)cc1,-,-,-,2,-
CCOCCCNC(=S)NCCCNc1nc2ccc(C)cc2cc1C#N,-,-,-,2.1,-
Cc1ccc2c(c1)nc(NCCO)n2C,-,-,-,-,-
CS(=O)(=O)c1ccc2nc(NC(=O)c3ccc(S(=O)(=O)NCC4CCCO4)cc3)sc2c1 (stereo unspecified),-,-,-,-,-
Cc1ccc(C(=O)NS(=O)(=O)c2ccc(N=NN(C)C)cc2)cc1,-,-,-,2,-
CCN1CCN(c2ccc(N=Cc3ccccc3O)cc2)CC1,-,-,-,-,-
COC(=O)c1cc(-c2ccc(NC(C)=O)cc2)nc2ccccc12,-,-,-,-,-
Cc1cc(NN)nc(NS(=O)(=O)c2ccc(Cl)cc2)n1,-,-,-,-,-
CCOc1ccc2nc3c(cc2c1)CN(CCOC)C(=NCCOC)S3,-,-,-,-,-
Cc1ccc(NNC2CC(=O)N(c3cccc(Cl)c3)C2=O)cc1 (stereo unspecified),-,-,-,2.6,-
Oc1ccc(N=Nc2nc(-c3ccccc3)c(-c3ccccc3)[nH]2)cc1,-,-,-,-,57.7
COCCN=C1Sc2nc3ccc(C)cc3cc2CN1Cc1ccco1,-,-,-,2.1,-
S=C1NC2(CCCCC2)Nc2ccccc21,-,-,-,2.5,-
SMILES,TNAP act hiacc,PMI act,TNAP inh no acc,PMI act satM6P,TNAP inh hiacc
Cn1c(NC(=O)c2cccnc2)nc2ccccc21,-,-,69,-,-
COc1ccc2c(c1)CCc1c(C(=O)N3CCCCCC3)noc1-2,-,-,-,-,-
COc1ccccc1N/N=C/c1ccc2c(c1)OCO2,-,-,-,2.3,-
CSc1n[nH]c(NCc2cccs2)n1,-,-,55.7,-,-
COC(=O)CC1Sc2ccccc2NC1=O (stereo unspecified),-,-,-,-,-
C/C(=N\NC(=O)CCc1ccc(S(=O)(=O)N2CCOCC2)cc1)c1ccc(Br)cc1,-,-,-,-,-
CCOC(=O)c1sc(-c2ccccn2)nc1C,-,-,-,-,-
COc1cc(/C=C/C(=O)CC(=O)/C=C/c2ccc(O)c(OC)c2)ccc1O,-,-,-,-,53
COCC(C)N1CC(O)=C(c2nc(-c3ccc(Cl)cc3)cs2)C1=N (stereo unspecified),-,-,-,-,-
Cc1cc(Cl)ccc1C(=O)C1CCCN(C(=O)c2n[nH]c3c2CCCC3)C1 (stereo unspecified),-,-,-,-,-
Nc1ccc(S(=O)(=O)NNC(=O)C(=O)NNc2ccccc2)cc1,-,-,-,2.3,-
O=[N+]([O-])c1ccc(O)c(/C=N/Nc2ccccc2Cl)c1,-,-,-,2.2,-
Cc1nnc(NC(=O)CSc2n[nH]c(-c3ccccc3)n2)s1,-,-,58.8,-,-
Cc1ccc(-c2noc(-c3ccoc3C)n2)cc1,-,-,-,-,-
Cc1cc(C)nc(/N=C(\N)N(Cc2ccccc2)Cc2ccccc2)n1,-,-,-,-,-
Cc1[nH]c(=O)c(C#N)c2c1CCCC2,-,-,-,-,-
Oc1ccc(-c2[nH]nc(-c3ccccc3)c2-c2nc3ccccc3[nH]2)cc1,-,-,-,-,-
O=c1[nH][nH]c(-c2ccccc2O)c1C(C[N+](=O)[O-])c1cccc(Cl)c1 (stereo unspecified),-,-,-,-,-
COc1cccc(CN(C)C(=O)c2cccc(OC3CCN(C4CCCC4)CC3)c2)c1,-,-,-,-,-
CCCNC(=O)c1nc(C)n(-c2ccc([N+](=O)[O-])cc2)n1,-,-,-,-,-
CCCc1n[nH]c2c1C(=O)CC(C)(C)C2,-,-,64,-,-
CC1CCCCC12NC(=O)N(CC(=O)Nc1ccccc1N1CCOCC1)C2=O (stereo unspecified),-,-,-,-,-
CN(Cc1cnccn1)Cc1cn(Cc2ccccc2)nc1-c1ccc2c(c1)OCO2,-,-,-,-,-
O=[N+]([O-])c1ccccc1N/N=C\c1ccccc1Cl,-,-,-,-,-
COc1ccc(C2CCCN2C(=S)Nc2cccc(C)c2C)cc1OC (stereo unspecified),-,-,-,-,-
SMILES,TNAP act hiacc,PMI act,TNAP inh no acc,PMI act satM6P,TNAP inh hiacc
CC(C)Sc1nsc2nc(=O)c(/C=C3\C=Nc4ccccc43)c(N)n12,-,-,62,-,-
CCn1c(SCC(=O)N2CCN(c3ccccc3)CC2)nnc1-c1ccncc1,-,-,-,2.6,-
CCOC(=O)N1CCC(=NNc2ccnc3cc(Cl)ccc23)CC1,-,-,-,-,-
O=C(Cc1cccc2ccccc12)NCCOc1ccccc1F,-,-,-,-,-
O=c1sc(/C=N/Nc2ccccc2)c(Cl)n1Cc1ccccc1,-,-,-,2.1,-
O=C(Nc1ncccn1)C1CCCCC1,-,-,-,-,-
O=C(CSCc1ccccc1Cl)NN=C1CCCCCC1,-,-,-,-,-
O=c1[nH]c(C(Cl)Cl)nc2sc3c(c12)CCN(Cc1ccccc1)C3,-,-,-,2.6,-
Cn1cccc1-c1cc(C(=O)N/N=C/c2cccc(O)c2)[nH]n1,-,-,95.8,-,-
O=C(N/N=C/c1ccccc1O)C(=O)Nc1ccccn1,-,-,-,-,-
